Compounds with a hit are over-represented: about 3.1% of the library has one in this group of screens.
MBD2 inh = inhibitors of MBD2 binding to methylated DNA, primary screen, biochemical, TR-FRET, DNA-binding domain, human. inhibition, % at 4.4 µM. MBD2 binding to methylated oligonucleotide. actives 0.31% (n = 370,000); in the data active means inhibition above about 13%
RBBP9 inh = human RBBP9 inhibitors, primary screen, biochemical, fluorescence polarization, FP-Rh probe, HTS; inhibition, % at 7.94 µM; recombinant RBBP9; Serine hydrolase RBBP9 (Homo sapiens), O75884; actives 0.2% (n = 220,000); AID 1515, 2009;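 active means inhibition above the campaign mean of all tested compounds plus 3 SD, cut at about 14% in these data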;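 further: plate controls were DMSO wells with RBBP9 for no effect and wells lacking RBBP9 protein for full effect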
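Test system: recombinant human RBBP9. Quantity: 2.5 µM RBBP9 dispensing solution, before mixing. Detection: FP readout at 525/598 nm. Reagent: Serine-hydrolase probe FP-Rh, 375 nM pre-mixing. Measure: % inhibition. Control set: DMSO-treated enzyme wells and wells lacking RBBP9. Buffer or medium: Tris-NaCl-Pluronic buffer, pH 8.0. Times: preincubation 30 min plus labeling 45 min at 25 °C.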
LEDGF integ inh = blockers of LEDGF/p75-dependent integrase strand transfer – biochemical, TR-FRET, high throughput, primary screen; HIV-1 integrase (with human LEDGF/p75); TR-FRET IN-LEDGF/p75 DNA integration, Eu/Cy5; inhibition, % at 3.7 µM; actives 0.64% (n = 370,000);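 active means inhibition above the screen-wide mean plus 3 SD, cut at about 13% in these data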;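 further: signal is the Cy5 over europium emission ratio at 671 and 618 nm; 0% = plate median of compound wells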
ABHD5 PLIN5 PPI = ABHD5-PLIN5 interaction inhibitors, primary screen, cell lysate, split luciferase complementation, luminescence. Perilipin-5 (Homo sapiens) + 1-acylglycerol-3-phosphate O-acyltransferase ABHD5 (Homo …. Split G. princeps luciferase complementation, 4 h. inhibition, % at 4 µM. actives 0.78% (n = 360,000). AID 602281, 2012;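 active means inhibition above the mean inhibition across every tested compound plus 3 SD, cut at about 22% in these data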;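 further: 0% = DMSO only wells and the 100% control is not disclosed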
PRMT1 FP inh = PRMT1 methyltransferase inhibitors, primary screen, biochemical, fluorescence polarization; actives 1.3% (n = 370,000); AID 652257, 2013; inhibition, % at 2.79 µM; Protein arginine N-methyltransferase 1 (Homo sapiens), Q99873; recombinant PRMT1, activity-based probe fluorescence polarization;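 active means inhibition above about 21% made by adding two undisclosed values, limit read from the data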
UHRF1 MBD2 ctr = UHRF1 methylated DNA binding inhibitors, primary screen, counter-screen for MBD2 inhibitor project, biochemical, TR-FRET, human UHRF1, single concentration; actives 0.75% (n = 370,000); inhibition, % at 4.4 µM; AID 687016, 2013; UHRF1 binding to methylated oligo; in the data active means inhibition above about 21%;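 further: UHRF1 SRA domain binding a hemimethylated CpG hairpin DNA probe; 0% = median of test compound wells and 100% = reference inhibitor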
Target sequence (Q96T88 whole entry, looked up, the tested form may be a part): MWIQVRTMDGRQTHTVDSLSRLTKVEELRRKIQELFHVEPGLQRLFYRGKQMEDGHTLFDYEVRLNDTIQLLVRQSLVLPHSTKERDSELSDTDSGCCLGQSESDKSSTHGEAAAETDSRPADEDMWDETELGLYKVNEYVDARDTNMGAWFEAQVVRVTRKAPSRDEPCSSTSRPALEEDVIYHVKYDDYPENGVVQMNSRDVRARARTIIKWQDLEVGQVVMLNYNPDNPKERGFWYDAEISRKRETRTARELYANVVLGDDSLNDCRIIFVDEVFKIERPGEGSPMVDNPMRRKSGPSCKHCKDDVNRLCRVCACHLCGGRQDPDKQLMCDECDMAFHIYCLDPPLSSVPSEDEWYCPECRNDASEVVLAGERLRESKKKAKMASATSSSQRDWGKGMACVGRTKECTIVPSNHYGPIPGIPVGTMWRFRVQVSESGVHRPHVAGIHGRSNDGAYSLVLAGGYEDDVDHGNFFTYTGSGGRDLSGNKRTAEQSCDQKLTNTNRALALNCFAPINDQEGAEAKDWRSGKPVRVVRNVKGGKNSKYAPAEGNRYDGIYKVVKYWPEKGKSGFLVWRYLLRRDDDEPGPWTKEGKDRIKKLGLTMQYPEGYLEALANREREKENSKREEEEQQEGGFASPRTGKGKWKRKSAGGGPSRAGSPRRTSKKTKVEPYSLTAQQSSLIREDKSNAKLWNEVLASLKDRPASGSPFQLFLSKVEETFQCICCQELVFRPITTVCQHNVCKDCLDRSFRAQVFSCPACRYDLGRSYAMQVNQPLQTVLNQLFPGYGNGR
An asterisk follows results filed as active.

For Cc1cccn2c(=O)c3cc(C#N)c(=NC(=O)c4cccs4)n(CC(C)C)c3nc12 the results were MBD2 inh -5, RBBP9 inh -8, LEDGF integ inh -2, ABHD5 PLIN5 PPI -5, PRMT1 FP inh 2 and UHRF1 MBD2 ctr -3.
Screening CN(C)C/C=C/C(=O)Nc1cccc(-c2c[nH]c3ncnc(Oc4ccc(NC(=O)CC(=O)Nc5ccc(F)cc5)cc4F)c23)c1 returned ABHD5 PLIN5 PPI 24*.
Screening CC(=O)OCC(=O)N1CCN(C(=O)C(=O)c2cccc(C(F)(F)F)c2)CC1 returned MBD2 inh 1, LEDGF integ inh -4, PRMT1 FP inh 1 and UHRF1 MBD2 ctr 2.
C/C(CC(=O)NC1CCCC1)=N\NC(=O)Cc1cccs1 was read as MBD2 inh 3, RBBP9 inh 2, LEDGF integ inh 5, ABHD5 PLIN5 PPI 63*, PRMT1 FP inh 2 and UHRF1 MBD2 ctr -1.
`Cc1[nH]c(=O)c(C(=O)/C=C/c2ccccc2F)c2c1CCCC2` gave MBD2 inh -4, RBBP9 inh -5, LEDGF integ inh 1, ABHD5 PLIN5 PPI 51*, PRMT1 FP inh -4 and UHRF1 MBD2 ctr -3.
For COc1ccc([C@H](C#Cc2ccccc2)CC(=O)O)cc1OC1CCCC1 the results were MBD2 inh -2, LEDGF integ inh -2, PRMT1 FP inh 0 and UHRF1 MBD2 ctr 2.
OCc1ccccc1SSc1ccccc1CO was read as MBD2 inh 10, LEDGF integ inh -6, ABHD5 PLIN5 PPI 48*, PRMT1 FP inh 106* and UHRF1 MBD2 ctr 3.
For CS(=O)(=O)N1c2ccccc2C[C@H]1Cc1cc2ccccc2o1 the results were MBD2 inh 2, LEDGF integ inh -3, PRMT1 FP inh 1 and UHRF1 MBD2 ctr -1.
Cc1ccc(N2C(=O)CSC2=S)cc1C was read as MBD2 inh 3, RBBP9 inh -7, LEDGF integ inh 2, ABHD5 PLIN5 PPI -2, PRMT1 FP inh 0 and UHRF1 MBD2 ctr -2.
For Cc1ccc(SCc2cc(=O)c3c(=O)n(-c4ccccc4)[nH]c3[nH]2)cc1 the results were MBD2 inh -4, RBBP9 inh -3, LEDGF integ inh -1, ABHD5 PLIN5 PPI -8, PRMT1 FP inh 22* and UHRF1 MBD2 ctr 3.
`Cn1c(-c2ccc3c(c2)OCO3)cnc1NCc1ccccc1Cl` gave MBD2 inh -7, RBBP9 inh 2, LEDGF integ inh -2, ABHD5 PLIN5 PPI -10, PRMT1 FP inh 2 and UHRF1 MBD2 ctr 48*.
`C[C@H](CO)N1C[C@H](C)[C@@H](CN(C)C(=O)NC2CCCCC2)OCc2cn(nn2)CCCC1=O` gave MBD2 inh 1, LEDGF integ inh -2, PRMT1 FP inh -2 and UHRF1 MBD2 ctr 1.
Screening CC(=O)c1ccc(NC(=O)NC2CCCCN(Cc3cccc(Cl)c3)C2=O)cc1 (configuration not stated) returned MBD2 inh -7, LEDGF integ inh 7, PRMT1 FP inh -4 and UHRF1 MBD2 ctr 4.
For N#Cc1c(N)sc2c1CCCCCC2 the results were MBD2 inh -3, RBBP9 inh -13, LEDGF integ inh 0, ABHD5 PLIN5 PPI -23, PRMT1 FP inh 21* and UHRF1 MBD2 ctr -5.
CCCOc1nccc2c1n(C)c(=O)n2C was read as MBD2 inh -4, LEDGF integ inh 0, PRMT1 FP inh -2 and UHRF1 MBD2 ctr -1.
For CCN1CCC(NCCc2ccc(F)cc2)CC1 the results were MBD2 inh 1, LEDGF integ inh -1, ABHD5 PLIN5 PPI -3, PRMT1 FP inh -1 and UHRF1 MBD2 ctr -1.
`CCN(CC)c1ccc(NS(=O)(=O)c2ccc3c(c2)oc(=O)n3C)c(C)c1` gave MBD2 inh -5, RBBP9 inh -4, LEDGF integ inh 9, ABHD5 PLIN5 PPI -10, PRMT1 FP inh 25* and UHRF1 MBD2 ctr -1.
COc1ccccc1NC(=O)c1ccc(NC(=O)CN2CCN(C(=O)c3ccco3)CC2)cc1 was read as MBD2 inh 1, RBBP9 inh -3, LEDGF integ inh 4, ABHD5 PLIN5 PPI 4, PRMT1 FP inh -2 and UHRF1 MBD2 ctr -2.
Screening O=C1c2cccc3c(O)ccc(c23)C(=O)N1c1ccc(Cl)cc1 returned MBD2 inh -22, LEDGF integ inh 5, ABHD5 PLIN5 PPI 0, PRMT1 FP inh 174* and UHRF1 MBD2 ctr -33.
CCCc1cc(=O)[nH]c(SCC(=O)c2ccc(S(=O)(=O)N3CCCC3)cc2)n1 was read as MBD2 inh -4, RBBP9 inh -7, LEDGF integ inh 0, ABHD5 PLIN5 PPI -5, PRMT1 FP inh 22* and UHRF1 MBD2 ctr -3.
O=C(CSc1nc2sc3c(c2c(=O)n1-c1ccc(Cl)cc1)CCCC3)c1ccccc1Cl was read as MBD2 inh -1, LEDGF integ inh -1, PRMT1 FP inh -2 and UHRF1 MBD2 ctr 0.
`COc1cccc(C=C2Cc3ccccc3C2=O)c1` gave MBD2 inh -1, LEDGF integ inh -3, ABHD5 PLIN5 PPI 23*, PRMT1 FP inh 1 and UHRF1 MBD2 ctr -4.
`COc1ccc(Cn2cc(CN3[C@@H](CC(C)C)COc4cccc(F)c4S3(=O)=O)nn2)cc1` gave MBD2 inh 4, LEDGF integ inh -3, PRMT1 FP inh -2 and UHRF1 MBD2 ctr -2.
Screening O=S1(=O)c2ccc(N3CCSCC3)cc2Oc2ccccc2CN1Cc1cn(Cc2ccc(F)cc2)nn1 returned MBD2 inh -4, LEDGF integ inh 1, PRMT1 FP inh -3 and UHRF1 MBD2 ctr 2.
`COC(=O)[C@]12C[C@H](CC(=O)N3CCN(C(=O)c4ccco4)CC3)C(=O)N(CCc3ccc(OC)c(OC)c3)C1=C[C@H](C(C)(C)C)O[C@@H]2C` gave MBD2 inh -3, LEDGF integ inh -2, PRMT1 FP inh 1 and UHRF1 MBD2 ctr 1.
Screening CS(=O)(=O)c1sc(C#N)c2c1C(=O)CC(c1ccccc1)C2 (configuration not stated) returned MBD2 inh 3, RBBP9 inh 8, LEDGF integ inh -1, ABHD5 PLIN5 PPI 57*, PRMT1 FP inh 19 and UHRF1 MBD2 ctr -4.
For Cc1ccc(C)c(NC(=O)c2cccc3c2-c2ccccc2C3=O)c1 the results were MBD2 inh 2, LEDGF integ inh -10, PRMT1 FP inh -3 and UHRF1 MBD2 ctr -1.

Screens deposited in PubChem by The Scripps Research Institute Molecular Screening Center.
